Results as given in ChEMBL document CHEMBL1131614, “Novel calcium antagonists with both calcium overload inhibition and antioxidant activity. 1. 2-(3, 5-di-tert-butyl-4-hydroxyphenyl)-3-(aminopropyl)thiazolidinones” (J Med Chem, 1998).
Where “and” joins values, the source holds several entries; their conditions need not be identical. Identical values can stand only once.

Columns and labels:
[1] = target: Voltage-dependent L-type calcium channel subunit alpha-1C (Rattus norvegicus, UniProt P22002); assay: In vitro inhibition of K+ induced contractions of the isolated rat aorta.; assay type: functional, tissue-based
Sequence of Voltage-dependent L-type calcium channel subunit alpha-1C (P22002 whole entry): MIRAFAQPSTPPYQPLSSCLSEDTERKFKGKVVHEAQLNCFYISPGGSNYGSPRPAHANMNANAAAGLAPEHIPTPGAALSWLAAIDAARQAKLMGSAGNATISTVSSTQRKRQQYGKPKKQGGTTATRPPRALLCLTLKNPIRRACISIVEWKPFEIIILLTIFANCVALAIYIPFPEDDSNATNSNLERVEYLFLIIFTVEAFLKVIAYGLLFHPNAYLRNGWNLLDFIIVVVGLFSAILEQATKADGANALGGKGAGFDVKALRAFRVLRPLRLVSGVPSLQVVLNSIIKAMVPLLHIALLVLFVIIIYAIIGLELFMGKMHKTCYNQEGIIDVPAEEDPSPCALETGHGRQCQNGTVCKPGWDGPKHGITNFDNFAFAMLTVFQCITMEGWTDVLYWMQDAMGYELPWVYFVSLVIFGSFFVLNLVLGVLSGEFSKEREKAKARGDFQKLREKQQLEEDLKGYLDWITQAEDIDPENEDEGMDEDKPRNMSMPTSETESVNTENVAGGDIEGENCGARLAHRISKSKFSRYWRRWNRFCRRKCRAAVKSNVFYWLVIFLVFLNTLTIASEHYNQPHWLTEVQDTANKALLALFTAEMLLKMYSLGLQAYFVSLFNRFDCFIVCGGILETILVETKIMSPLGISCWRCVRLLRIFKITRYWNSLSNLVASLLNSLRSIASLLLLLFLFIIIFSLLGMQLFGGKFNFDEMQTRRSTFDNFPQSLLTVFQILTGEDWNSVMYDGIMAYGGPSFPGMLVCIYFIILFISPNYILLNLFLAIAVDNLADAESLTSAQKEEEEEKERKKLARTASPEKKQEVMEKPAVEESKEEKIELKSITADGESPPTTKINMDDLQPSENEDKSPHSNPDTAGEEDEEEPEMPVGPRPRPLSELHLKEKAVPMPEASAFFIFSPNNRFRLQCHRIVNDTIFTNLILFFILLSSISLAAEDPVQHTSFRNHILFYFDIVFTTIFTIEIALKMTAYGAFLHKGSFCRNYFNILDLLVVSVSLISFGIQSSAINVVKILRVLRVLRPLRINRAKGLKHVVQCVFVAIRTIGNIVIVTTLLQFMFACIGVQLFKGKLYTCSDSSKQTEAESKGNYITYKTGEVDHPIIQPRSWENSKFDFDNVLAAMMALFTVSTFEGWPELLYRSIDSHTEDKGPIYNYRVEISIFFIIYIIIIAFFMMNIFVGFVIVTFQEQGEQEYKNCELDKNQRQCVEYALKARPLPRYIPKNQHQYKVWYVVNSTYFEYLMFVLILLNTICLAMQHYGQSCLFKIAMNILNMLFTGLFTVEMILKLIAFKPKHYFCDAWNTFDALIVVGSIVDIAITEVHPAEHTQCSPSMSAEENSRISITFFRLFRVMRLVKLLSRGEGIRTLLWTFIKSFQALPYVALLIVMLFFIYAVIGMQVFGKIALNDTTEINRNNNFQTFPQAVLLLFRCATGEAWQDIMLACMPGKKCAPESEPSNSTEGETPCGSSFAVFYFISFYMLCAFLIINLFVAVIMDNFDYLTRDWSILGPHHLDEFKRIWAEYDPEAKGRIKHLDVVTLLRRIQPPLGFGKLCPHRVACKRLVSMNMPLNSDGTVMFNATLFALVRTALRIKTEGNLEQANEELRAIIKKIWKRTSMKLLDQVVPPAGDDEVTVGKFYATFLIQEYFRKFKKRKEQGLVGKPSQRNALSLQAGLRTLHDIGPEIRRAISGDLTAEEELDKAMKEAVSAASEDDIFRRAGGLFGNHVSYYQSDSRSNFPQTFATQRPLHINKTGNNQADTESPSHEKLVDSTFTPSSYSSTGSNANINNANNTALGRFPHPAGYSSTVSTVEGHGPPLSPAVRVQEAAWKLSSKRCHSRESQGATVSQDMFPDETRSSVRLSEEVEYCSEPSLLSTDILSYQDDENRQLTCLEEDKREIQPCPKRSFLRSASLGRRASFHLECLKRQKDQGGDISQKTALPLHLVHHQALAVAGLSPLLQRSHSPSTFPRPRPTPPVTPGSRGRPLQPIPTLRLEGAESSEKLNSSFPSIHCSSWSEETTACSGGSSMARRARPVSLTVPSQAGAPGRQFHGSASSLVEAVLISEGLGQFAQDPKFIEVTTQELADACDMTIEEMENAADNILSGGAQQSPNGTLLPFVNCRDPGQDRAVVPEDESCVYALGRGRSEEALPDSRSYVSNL

[2] = species: Rattus norvegicus; assay: In vitro inhibition of veratridine induced rat myocardiac cell death.; assay type: functional
[3] = target: T1, Seed linoleate 13S-lipoxygenase-1 (Glycine max) (UniProt P08170); assay: In vitro inhibition of rabbit LDL oxidation by soybean lipoxygenase at 0.5 uM; assay type: functional
T1 sequence (whole entry): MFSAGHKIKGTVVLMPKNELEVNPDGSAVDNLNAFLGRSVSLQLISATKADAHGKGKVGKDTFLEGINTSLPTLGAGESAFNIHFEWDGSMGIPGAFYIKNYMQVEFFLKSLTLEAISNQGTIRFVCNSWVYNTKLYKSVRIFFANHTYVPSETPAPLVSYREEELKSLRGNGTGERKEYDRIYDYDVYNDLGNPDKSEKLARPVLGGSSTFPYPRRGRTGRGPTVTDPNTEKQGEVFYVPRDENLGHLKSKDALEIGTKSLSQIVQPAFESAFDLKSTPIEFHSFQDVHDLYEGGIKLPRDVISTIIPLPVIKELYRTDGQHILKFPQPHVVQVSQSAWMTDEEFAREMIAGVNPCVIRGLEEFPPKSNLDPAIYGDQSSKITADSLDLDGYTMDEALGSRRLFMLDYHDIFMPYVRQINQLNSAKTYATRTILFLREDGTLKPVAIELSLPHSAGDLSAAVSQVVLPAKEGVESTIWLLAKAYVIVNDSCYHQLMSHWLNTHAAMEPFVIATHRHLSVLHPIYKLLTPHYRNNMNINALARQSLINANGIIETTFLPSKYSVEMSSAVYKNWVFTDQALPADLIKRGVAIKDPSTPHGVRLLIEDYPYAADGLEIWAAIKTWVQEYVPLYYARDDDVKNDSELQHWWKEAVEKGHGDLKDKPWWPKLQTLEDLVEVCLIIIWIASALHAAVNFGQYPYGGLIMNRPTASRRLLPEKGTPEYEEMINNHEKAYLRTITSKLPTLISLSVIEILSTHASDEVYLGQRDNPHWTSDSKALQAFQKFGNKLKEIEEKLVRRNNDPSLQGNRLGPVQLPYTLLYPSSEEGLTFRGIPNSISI
Summary of the method: (§1)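 Compound added to rabbit LDL (Havel method), then soybean lipoxygenase type-IS at 40 μg/mL final. Incubated 24 h at 37 °C in a CO2 incubator. Oxidized LDL separated by gel-permeation chromatography, and fluorescence of the LDL fraction read at ex 360/em 430 nm. Expressed as percent of control.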

[4] = target: T1, Seed linoleate 13S-lipoxygenase-1 (Glycine max); assay: In vitro inhibition of rabbit LDL oxidation by soybean lipoxygenase at 5 uM; assay type: functional; summary of the method: as §1
[5] = target: T1, Seed linoleate 13S-lipoxygenase-1 (Glycine max); assay: In vitro inhibition of rabbit LDL oxidation by soybean lipoxygenase.; assay type: functional; set-up: scale not given: the % may be the effect or the level left; summary of the method: as §1

Compound | IC50 [1] [nM] | IC>80 [2] [µM] | also measured
CN(c1nc2ccccc2s1)C1CCN(CCCCOc2ccc(F)cc2)CC1 | 760 | 0.032 | –
CN(c1nc2ccccc2s1)C1CCN(CCCN2C(=O)CSC2c2cc(C(C)(C)C)c(O)c(C(C)(C)C)c2)CC1 (centres undefined) | 230 | 1 | LDL oxidation, % of control [3]: 25.8%; LDL oxidation remaining (% of control) [4]: 4.9%
COc1cc2c(cc1OC)CN(CCCN1C(=O)CSC1c1cc(C(C)(C)C)c(O)c(C(C)(C)C)c1)CC2 (centres undefined) | 200 | 1 | –
CC(C)(C)c1cc(C2SCC(=O)N2CCCN2CCC(Cc3ccccc3)CC2)cc(C(C)(C)C)c1O (centres undefined) | 210 | 0.32 | –
Cc1c(C)c2c(c(C)c1O)CC[C@@](C)(CCC[C@H](C)CCC[C@H](C)CCCC(C)C)O2 | – | – | LDL oxidation, % of control [3]: 60.2%; LDL oxidation remaining (% of control) [4]: 13.2%
COc1ccc(CCN(C)CCCN2C(=O)CSC2c2cc(C(C)(C)C)c(O)c(C(C)(C)C)c2)cc1OC (centres undefined) | 93 | 1 | LDL oxidation, % of control [3]: 8.7%; LDL oxidation remaining (% of control) [4]: 0.6%
COc1ccc(OCCN(C)CCCN2C(=O)CSC2c2cc(C(C)(C)C)c(O)c(C(C)(C)C)c2)cc1OC (centres undefined) | 180 | 1 | –
CN(CCCN1C(=O)CSC1c1cc(C(C)(C)C)c(O)c(C(C)(C)C)c1)CCOc1ccc2c(c1)OCO2 (centres undefined) | 62 | 0.32 | LDL oxidation, % of control [3]: 12.9%; LDL oxidation remaining (% of control) [4]: 3%
Cc1cc(C(C)(C)C)c(O)c(C(C)(C)C)c1 | – | – | Control [5]: 19.7% and 0.9%
COc1ccc([C@@H]2Sc3ccccc3N(CCN(C)C)C(=O)[C@@H]2OC(C)=O)cc1 [DILTIAZEM] | – | >10 | LDL oxidation, % of control [3]: 109%; LDL oxidation remaining (% of control) [4]: 111%
COc1ccc(CN(C)CCCN2C(=O)CSC2c2cc(C(C)(C)C)c(O)c(C(C)(C)C)c2)cc1OC (centres undefined) | – | 1 | –

More lines, main results first:

IC50 [1] [nM] | Compound | IC>80 [2] [µM] | also measured
600 | CN(CCCN1C(=O)CSC1c1cc(C(C)(C)C)c(O)c(C(C)(C)C)c1)Cc1ccccc1 (centres undefined) | – | –
4400 | CC(C)(C)c1cc(C2SCC(=O)N2CCCN)cc(C(C)(C)C)c1O (centres undefined) | – | –
1500 | CN(C)CCCN1C(=O)CSC1c1cc(C(C)(C)C)c(O)c(C(C)(C)C)c1 (centres undefined) | – | –
230 | COc1ccc(OCCN(C)CCCN2C(=O)CSC2c2cc(C(C)(C)C)c(O)c(C(C)(C)C)c2)cc1 (centres undefined) | – | –
430 | CN(CCCN1C(=O)CSC1c1cc(C(C)(C)C)c(O)c(C(C)(C)C)c1)CC(O)COc1ccc2c(c1)OCO2 (centres undefined) | – | –
2400 | CNCCCN1C(=O)CSC1c1cc(C(C)(C)C)c(O)c(C(C)(C)C)c1 (centres undefined) | – | –
1200 | CN(CCCN1C(=O)CSC1c1cc(C(C)(C)C)c(O)c(C(C)(C)C)c1)CC1CC1 (centres undefined) | – | –
420 | CN(CCCN1C(=O)CSC1c1cc(C(C)(C)C)c(O)c(C(C)(C)C)c1)CC(O)COc1ccccc1 (centres undefined) | – | –
250 | CN(CCCN1C(=O)CSC1c1cc(C(C)(C)C)c(O)c(C(C)(C)C)c1)Cc1ccc2c(c1)OCO2 (centres undefined) | – | –
300 | COc1cc(OCCN(C)CCCN2C(=O)CSC2c2cc(C(C)(C)C)c(O)c(C(C)(C)C)c2)cc(OC)c1OC (centres undefined) | – | –
840 | CCOCCN(C)CCCN1C(=O)CSC1c1cc(C(C)(C)C)c(O)c(C(C)(C)C)c1 (centres undefined) | – | –
1700 | CN(C)CCN(C)CCCN1C(=O)CSC1c1cc(C(C)(C)C)c(O)c(C(C)(C)C)c1 (centres undefined) | – | –
